These results are taken from ChEMBL document CHEMBL1126673, “6-[(aminoalkyl)amino]-substituted 7H-benzo[e]perimidin-7-ones as novel antineoplastic agents. Synthesis and biological evaluation” (J Med Chem, 1993).

Data set [1] has as its system L1210. The experiment in a line: Concentration of compound required to inhibit the cellular protein biosynthesis by 50%. In kind it is functional, cell-based. The settings on record: Mus musculus. In a few lines: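 Murine L1210 leukemia cells grown in RPMI 1640 with 5% fetal calf serum, penicillin/streptomycin, 37 °C, 5% CO2, passaged every 2–3 days. Log-phase cells seeded at final 0.05×10^6 cells/mL and exposed 48 h. Growth inhibition read as cellular protein content; EC50 = concentration giving 50% inhibition. At least four runs, mean ± SEM.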

For data set [2], the species on record is Equus caballus. The data set is described as follows: (§1) Concentration of substrate at which the amount of total cytochrome c reduction is decreased by 10%. The format is functional. In a few lines: (§2)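 NADH dehydrogenase substrate assay: decrease in enzymatic cytochrome c reduction at low NADH. Mixture of […], 0–200 μM compound, 10 μM NADH, 0.125 units/mL NADH dehydrogenase, 50 μg/mL SOD, 0.50 M HEPES pH 7.4. IC10 = substrate concentration reducing total cytochrome c reduction by 10%.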

The nature of data set [3]: (§3) Activity of NADH dehydrogenase was determined. In kind it is functional. The essentials:
(§4)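 Enzymatic NADH oxidation stimulated by compound: reaction with 100 μM test compound, 100 μM NADH, NADH dehydrogenase at the stated activity, in 0.05 M HEPES pH 7.4.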

Data set [4] has as its system P388. The experiment in a line: (§5) Ratio of medium survival time of the treated to the control mice at the dose of 100 (mg/kg). The format is functional, Mus musculus.
In data set [5] the test system is P388. The data set is described as follows: Ratio of medium survival time of the treated to the control mice at the dose of 50 (mg/kg). The format is functional, Mus musculus.
A short description of data set [6]: Ratio of toxic deaths/survivors 7 days after the day 5 injection as a measure of drug toxicity at the dose of 100 (mg/kg). The settings on record: in vivo, 168 h. In kind it is organism-based. In a few lines: (§6)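 P388 leukemia model in (BALB/c × DBA/2) F1 mice, 10^6 cells ip on day 0. Toxicity was scored as toxic deaths/survivors 7 days after the day-5 injection.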

Data set [7] in a line: NADH oxidation by the compound was determined. The format is functional. In a few lines:
as §4

Data set [8] in a line: Ratio of toxic deaths/survivors 7 days after the day 5 injection as a measure of drug toxicity at the dose of 50 (mg/kg). In kind it is organism-based. The settings on record: in vivo, 168 h. The essentials:
as §6

The target in data set [9] is NADH-ubiquinone oxidoreductase chain 4 (Homo sapiens) (UniProt P03905). Described as §1. In kind it is functional. In a few lines: as §2
Chain of NADH-ubiquinone oxidoreductase chain 4 (Homo sapiens) (P03905 whole entry, looked up): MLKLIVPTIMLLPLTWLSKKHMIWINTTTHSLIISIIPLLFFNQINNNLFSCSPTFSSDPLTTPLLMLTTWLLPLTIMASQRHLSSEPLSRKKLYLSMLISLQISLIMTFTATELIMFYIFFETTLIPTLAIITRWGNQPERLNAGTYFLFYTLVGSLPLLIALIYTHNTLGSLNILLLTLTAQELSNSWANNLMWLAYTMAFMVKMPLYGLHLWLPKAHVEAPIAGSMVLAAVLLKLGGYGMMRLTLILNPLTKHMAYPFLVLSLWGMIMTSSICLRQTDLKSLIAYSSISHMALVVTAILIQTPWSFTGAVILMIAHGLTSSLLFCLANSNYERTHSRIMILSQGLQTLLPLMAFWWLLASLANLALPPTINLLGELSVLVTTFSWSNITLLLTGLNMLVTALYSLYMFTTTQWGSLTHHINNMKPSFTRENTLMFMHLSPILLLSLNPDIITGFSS
For data set [10] the target is unchanged. The data set is described as §3. In kind it is functional. In a few lines: as §4
Data set [11] relates to P388. The experiment in a line: ratio of medium survival time of the treated to the control mice at the dose of 12.50 (mg/kg). The format is functional, Mus musculus.
Data set [12] concerns P388. The data set is described as follows: ratio of medium survival time of the treated to the control mice at the dose of 3.12 (mg/kg). In kind it is functional, Mus musculus.
The subject of data set [13] is P388. The experiment in a line: ratio of medium survival time of the treated to the control mice at the dose of 6.25 (mg/kg). In kind it is functional, Mus musculus.
Data set [14] in a line: Ratio of toxic deaths/survivors 7 days after the day 5 injection as a measure of drug toxicity at the dose of 12.50 (mg/kg). The format is functional. The essentials: as §6
A short description of data set [15]: Ratio of toxic deaths/survivors 7 days after the day 5 injection as a measure of drug toxicity at the dose of 6.25 (mg/kg). The format is functional. The essentials:
as §6

Data set [16] can be described thus: Ratio of toxic deaths/survivors 7 days after the day 5 injection as a measure of drug toxicity at the dose of 3.12 (mg/kg). In kind it is functional. The essentials:
as §6

For data set [17], the system named is P388. The experiment in a line: ratio of medium survival time of the treated to the control mice at the dose of 25 (mg/kg). The format is functional, Mus musculus.
Data set [18] can be described thus: Ratio of toxic deaths/survivors 7 days after the day 5 injection as a measure of drug toxicity at the dose of 25 (mg/kg). In kind it is organism-based. As to conditions: in vivo, 168 h. The essentials: as §6
In data set [19] the test system is P388. The experiment in a line: ratio of medium survival time of the treated to the control mice at the dose of 50 (mg/kg). The format is functional, Mus musculus.
A short description of data set [20]: Ratio of toxic deaths/survivors 7 days after the day 5 injection as a measure of drug toxicity. The settings on record: 168 h. In a few lines: as §6
The test system of data set [21] is Mus musculus. The description is as §5. In kind it is functional.
Data set [22] can be described thus: Ratio of toxic deaths/survivors 7 days after the day 5 injection as a measure of drug toxicity at the dose of 200 (mg/kg). In kind it is organism-based. The settings on record: in vivo, 168 h. The essentials: as §6
Data set [23] has as its system Mus musculus. The experiment in a line: Ratio of medium survival time of the treated to the control mice at the dose of 200 (mg/kg). In kind it is functional.

For `NCCCNc1ccc2ncnc3c2c1C(=O)c1ccccc1-3`, the EC50 (commonly the concentration needed to bring the measured effect to its halfway point) in [1] was 546 nM. Besides, in data set [2], the concentration for an effect of 10% (IC10) (commonly the concentration at which the effect reaches the 10% level) was over 300000 nM. The Activity in [3] stood at 0.75 U/mL; in data set [7] it was 4.7 µM/min. Further, the T/C in data set [4] and in [5] was 127% in each case. In addition, the ToxD/Surv was determined as 4 in data set [6] and 7 in [8].

`O=C1c2ccccc2C(=O)c2c(NCCNCCO)ccc(NCCNCCO)c21` [AMETANTRONE] returned an EC50 in [1] of 275 nM. In [9], the IC10 turned out to be 114000 nM. This compound also had an Activity in data set [10] of 0.75 units ml-1. Besides, the T/C (usually the ratio of treated to control) in [11] came out at 300%; in [12] it was 190%; in [13], 210%. Moreover, the ToxD/Surv in data set [14], in [15] and in [16] was 6 in each case. For the same compound, in [7], the Oxidation was found to be 8.8 µM/min.

On to `NCCNc1ccc2ncnc3c2c1C(=O)c1ccccc1-3`, for which the response in [1] was half-maximal at 379 nM (EC50). The compound further gave an IC10 in data set [2] of over 300000 nM. The Activity in data set [3] worked out at 0.75 U/mL; in data set [7] it was 4.5 µM/min. Further, the results for the T/C in data set [5] and in [17] were 150% and 140%, respectively. The ToxD/Surv in data set [18] and in data set [8] was 7 throughout.

In [10], `COc1cccc2c1C(=O)c1c(O)c3c(c(O)c1C2=O)C[C@@](O)(C(=O)CO)C[C@@H]3O[C@H]1C[C@H](N)[C@H](O)[C@H](C)O1` returned an Activity of 0.15 units ml-1. In [7], this compound returned an Oxidation of 30.1 µM/min.

In turn, `COc1cccc2c1C(=O)c1c(O)c3c(c(O)c1C2=O)C[C@@](O)(C(C)=O)C[C@@H]3O[C@H]1C[C@H](N)[C@H](O)[C@H](C)O1` came in with an IC10 in data set [9] (Equus caballus) of 2000 nM. This compound also displayed an Activity in [10] of 0.15 units ml-1. Moreover, in data set [7], the Oxidation was 33 µM/min.

`CN(C)CCNc1ccc2ncnc3c2c1C(=O)c1ccccc1-3`: the response in data set [1] was half-maximal at 203 nM (EC50). The 10% effect concentration (IC10) in [2] was over 300000 nM. The results for the Activity in data set [3] and in data set [7] were 0.75 U/mL and 6.5 µM/min, respectively. Also, the values for the T/C in data set [4] and in data set [19] were 209% and 155%, respectively. Moreover, the ToxD/Surv in data set [6] and in [8] was 6 in each case.

In data set [1], `O=C1c2ccccc2-c2ncnc3ccc(NCCNCCO)c1c23` had an EC50 of 296 nM. In data set [9] (Equus caballus), this compound registered an IC10 of over 300000 nM. Besides, the Activity worked out at 0.75 U/mL in data set [3] and 7.4 µM/min in [7]. The T/C in [4] came out at 255%; in data set [5] it was 173%. In data set [20], the ToxD/Surv amounted to 7.

`CNCCNc1ccc2ncnc3c2c1C(=O)c1ccccc1-3` had an EC50 in data set [1] of 268 nM. In [2], this compound gave an IC10 of over 300000 nM. Besides, the results for the Activity in [3] and in [7] were 0.75 U/mL and 7.6 µM/min, respectively. The T/C in [4] worked out at 164%; in [5] it was 146%. Further, the ToxD/Surv in data set [6] and in [8] was 6 in each case.

For `CCN(CC)CCNc1ccc2ncnc3c2c1C(=O)c1ccccc1-3`, the concentration for a half-maximal effect (EC50) in [1] was 460 nM. The IC10 in data set [2] was over 300000 nM. The Activity was determined as 0.75 U/mL in data set [3] and 7 µM/min in [7]. Besides, the T/C was 180% in data set [4] and 140% in data set [5]. Also, the figures for the ToxD/Surv in data set [6] and in data set [8] were 7 and 5, respectively.

On to `Nc1ccc2ncnc3c2c1C(=O)c1ccccc1-3`, for which, in [1], the EC50 was determined as 945 nM. For the same compound, the T/C in data set [21] and in [23] was 100% throughout. Besides, the ToxD/Surv in [6] and in data set [22] was 0 throughout.
